ED50, inhibition and IC50 data for 11 compounds are collected here from ChEMBL document CHEMBL1122651, “5-Aryl-3-azabicyclo[3.2.0]heptan-6-one ketals, compounds with morphine-like analgesic activity” (J Med Chem, 1984).

Experiment [1] has as its system Rattus norvegicus. The experiment is described as follows: Analgesic activity of intraperitoneally administered compound was determined by the inflamed rat-paw reversal of abnormal (three-legged) gait; 8/10 Active. In kind it is functional. The settings on record: ip. The essentials: (§1)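 Rats with an inflamed paw and abnormal three-legged gait, dosed with compound or vehicle. Reversal of the abnormal gait is scored. A reduction of abnormal gait of at least 50% counts as a positive analgesic response. ED50 and 95% confidence limits by Finney's linear arc sine transformation.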

Experiment [2] is filed under the species Rattus norvegicus. To be noted: Brain, at 25 µM.
For experiment [3], the species on record is Rattus norvegicus. To be noted: Brain, at 0.78 µM.
Experiment [4] deals with Rattus norvegicus. The experiment is described as follows: Analgesic activity of intraperitoneally administered compound was determined by the inflamed rat-paw reversal of abnormal (three-legged) gait; R (reject) highest dose tested inactive. In kind it is functional. To be noted: ip. The essentials:
as §1

For experiment [5], the species on record is Rattus norvegicus. The experiment can be described thus: (§2) Concentration of drug required to inhibit the stereospecific binding of [3H]naloxone (5 nM) to homogenates of rat brain minus cerebellum in the presence of 100 mM NaCl. In kind it is functional. The essentials:
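Displacement of [3H]naloxone (5 nM) from stereospecific sites in rat brain homogenate (minus cerebellum), run with 100 mM NaCl added. Eight displacing ligand concentrations, each analysis in triplicate. Value is the drug concentration giving 50% inhibition of binding.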

For experiment [6], the species on record is Rattus norvegicus. The experiment can be described thus: Concentration of drug required to inhibit the stereospecific binding of [3H]-naloxone (5 nM) to homogenates of rat brain minus cerebellum in the absence of 100 mM NaCl. In kind it is functional, organism-based.
The species named for experiment [7] is Rattus norvegicus. The experiment is described as follows: Ability to displace [3H]naloxone binding from homogenates of rat brain minus cerebellum at the concentration of 0.78 uM. The essentials: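 Competition binding of [3H]naloxone to rat brain homogenate with cerebellum removed. Pert–Snyder procedure as modified by Ong et al. Percent inhibition of stereospecific binding read at a single drug concentration of 0.78 μM.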

In experiment [8] the test system is Rattus norvegicus. The experiment is described as follows: Analgesic activity of perorally administered compound was determined by the inflamed rat-paw reversal of abnormal (three-legged) gait. In kind it is functional. To be noted: po. The essentials: as §1
Experiment [9] deals with Rattus norvegicus. The experiment can be described thus: Analgesic activity of intraperitoneally administered compound was determined by the inflamed rat-paw reversal of abnormal (three-legged) gait. Format: functional. The settings on record: ip. The essentials: as §1
The test system of experiment [10] is Rattus norvegicus. The experiment can be described thus: Analgesic activity of intraperitoneally administered compound was determined by the inflamed rat-paw reversal of abnormal (three-legged) gait; 4/4 Active. The settings on record: ip. Format: functional. The essentials:
as §1

Experiment [11] relates to Rattus norvegicus. The experiment is described as follows: Analgesic activity of subcutaneously administered compound was determined by the inflamed rat-paw reversal of abnormal (three-legged) gait; 0.06-2.0. To be noted: sc.
For experiment [12], the species on record is Rattus norvegicus. Described as §2.
The species entered for experiment [13] is Rattus norvegicus. The experiment is described as follows: animal or person. The settings on record: po.

In general, ED50 refers to the midpoint of the dose-response relation. Regarding `COc1cccc(C23CN(C)CC2CC32OCC(C)(C)CO2)c1.O=C(O)/C=C/C(=O)O` (stereo not drawn), the ED50 in experiment [1] is below 25 mg/kg.
Usually inhibition stands for the share of the control response that was lost under treatment. `COc1cccc(C23CN(C)CC2CC3=O)c1` (stereo not drawn): the inhibition in experiment [2] amounted to 22%; in experiment [3] it was 12%. Also, in experiment [4], the ED50 came out at 25 mg/kg.
Broadly, the IC50 is the concentration needed to halve the response being measured. Regarding `COc1ccc2c3c1O[C@H]1[C@@H](O)C=C[C@H]4[C@@H](C2)N(C)CC[C@@]341` [CODEINE], the results for the IC50 in experiment [5] and in experiment [6] were 22000 nM and 2600 nM, respectively.
As to `COc1cccc(C23CN(C)CC2CC3(OC)OC)c1` (stereo not drawn), the IC50 in [5] is 62500 nM; in experiment [6], 9920 nM. The inhibition in experiment [7] came to 7%; in [2], 61%. Also, the ED50 in [8] amounted to 4 mg/kg.
Regarding `COC1(OC)CC2CN(C)CC21c1ccc(C)cc1` (stereo not drawn), the inhibition in experiment [7] turned out to be 11%; in experiment [2], 62%. Also, the ED50 in experiment [4] is 25 mg/kg.
Consider `COc1cccc(C23CNCC2CC3(OC)OC)c1` (stereo not drawn), for which the ED50 in [9] was above 25 mg/kg.
In the case of `C=CCN1CC[C@]23CCCC[C@H]2[C@H]1Cc1ccc(O)cc13` [LEVALLORPHAN], the IC50 in experiment [5] came to 34 nM; in experiment [6], 9 nM.
Regarding `COC1(OC)CC2CN(C)CC21c1cccc(O)c1` (stereo not drawn), the figures for the IC50 in experiment [5] and in experiment [6] were 579 nM and 61 nM, respectively. The 50% effective dose (ED50) in [9] was around 3 mg/kg. Besides, the inhibition in experiment [2] was 99%; in experiment [3], 85%.
On to `C=CCN1CC[C@]23c4c5ccc(O)c4O[C@H]2C(=O)CC[C@@]3(O)[C@H]1C5` [NALOXONE], for which the IC50 stood at 42 nM in experiment [5] and 46 nM in experiment [6].
Take `COC1(OC)CC2CN(C)CC21c1ccccc1` (stereo not drawn): the inhibition in experiment [7] was found to be 13%; in experiment [2] it was 62%. In addition, the ED50 in experiment [10] was below 25 mg/kg.
Consider `CN1CC[C@]23c4c5ccc(O)c4O[C@H]2[C@@H](O)C=C[C@H]3[C@H]1C5.CN1CC[C@]23c4c5ccc(O)c4O[C@H]2[C@@H](O)C=C[C@H]3[C@H]1C5.O=S(=O)(O)O`, for which the ED50 stood at 0.4 mg/kg in [11] and 35 mg/kg in [13]. Moreover, the inhibition turned out to be 100% in [2] and 97% in experiment [3]. Moreover, the IC50 came to 74 nM in experiment [6] and 380 nM in [12].
